Active and inactive are the calls of the source.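 Rule for the calls, unless noted: active = viability loss from added drug above about 55%, and viability with drug at most 40%, in both replicates (limit read from the data, passing the limit was not always enough); inconclusive = both conditions met in only one replicate; inactive = neither replicate meets both conditions.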
Legend:
[1] = HUVEC growth inhibition – cell-based, human, primary screen (AID 575;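 active = viability at or below 30% in both replicate assays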;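 note: 100% = median of untreated cell wells with 0.1% DMSO on each plate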); details: HUVEC proliferation, CellTiter-Glo luminescence, 72 h; at 10 µM; stronger effect = lower value
Procedure, shortened: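 Test system – primary HUVEC, no more than 12 passages · Dosing – one dose, 10 µM final, 0.1% DMSO · Times – 72 h treatment at 37 °C · Measured by – ATP-based CellTiter-Glo luminescent read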

[2] = growth inhibitors of H69AR lung tumor, primary screen, human, duplicate replicates (AID 580;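 active = viability at or under a set limit in both replicates, limit being median viability minus 3 SD, cut at about 48% in these data, passing the limit was not always enough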;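 note: 100% = mean luminescence of untreated wells and 0% = no signal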); details: H69AR lung tumor cells viability, ATP luminescence, 72 h; at 10 µM; stronger effect = lower value
[3] = reversal of MRP1-mediated doxorubicin resistance, pilot screen, H69AR cells, doxorubicin co-treatment (AID 601); details: CellTiter-Glo, 72 h, at 10 µM; for differential viability (reversal): stronger effect = higher value
[4] = 384-well plate pilot, post-Golgi transport modulator project, inhibition of yeast transport mutant growth (AID 636; in the data active = inhibition above about 31%); details: absorbance 615 nm, about 18 h, stronger effect = higher value
[5] = growth suppression of yeast trafficking mutant, preliminary HTS, modulators of trafficking downstream of Golgi apparatus project, 1536-format plate, OD 615 nm (AID 637; in the data active = inhibition above about 30%); details: yeast transport mutant growth, absorbance 615 nm, 18 h; stronger effect = higher value
[6] = H69AR cells + 2 uM doxorubicin, measured here: viability with 2 uM doxorubicin, stronger effect = lower value
[7] = H69AR cells, compound alone cytotoxicity

| SMILES | viability [1] | viability [2] | differential viability (reversal) ([3]; H69AR cells + 2 uM doxorubicin) | viability [3, 6] [%] | viability [3, 7] [%] | inhibition [4] | inhibition [5] |
| --- | --- | --- | --- | --- | --- | --- | --- |
| O=C(O)c1ccc(-n2nc(C(F)(F)F)c3c2-c2ccoc2CC3)cc1 | 70.8% (inactive) | 97% (inactive) | 9.15% (inactive) | 87.9 | 97 | 0.39% (inactive) | -1.43% (inactive) |
| CCOC(=O)C1CCN(S(=O)(=O)c2cccc(-c3csc(C)n3)c2)CC1 | 101% (inactive) | 90.4% (inactive) | 5.91% (inactive) | 84.5 | 90.4 | -5.2% (inactive) | 3.81% (inactive) |
| CC1(C)NC(=O)N(CCOc2cccc(Cl)c2Cl)C1=O | 98.7% (inactive) | 102% (inactive) | 14.6% (inactive) | 87.5 | 102 | -5.2% (inactive) | 10.2% (inactive) |
| Cc1cnn(C(=S)NCc2ccco2)c1 | 70.2% (inactive) | 84.5% (inactive) | -5.57% (inactive) | 90.1 | 84.5 | 2.24% (inactive) | -4.92% (inactive) |
| CCOc1ccc(CNc2ccc3c(c2)ncn3C)cc1 | 106% (inactive) | 93.2% (inactive) | 3.64% (inactive) | 89.5 | 93.2 | -3.73% (inactive) | -6.83% (inactive) |
| COC(=O)c1[nH]c2c(c1C)C(=O)CC(c1cccs1)C2 (stereo unspecified) | 44.9% (inactive) | 36.7% (active) | -39.3% (inactive) | 76 | 36.7 | -6.05% (inactive) | 4.13% (inactive) |
| CC(C)C1N=C2c3ccccc3N=C(SCC(=O)NCCc3ccc(S(N)(=O)=O)cc3)N2C1=O (stereo unspecified) | 82.8% (inactive) | 86.7% (inactive) | 4.46% (inactive) | 82.3 | 86.7 | -2.47% (inactive) | 4.13% (inactive) |
| COc1ccc(C(=O)N2CCOCC2)cc1Br | 116% (inactive) | 101% (inactive) | 5.83% (inactive) | 95 | 101 | -2.24% (inactive) | -4.92% (inactive) |
| CCOc1ccc(OCc2cccc(C(=O)N3CCOCC3)c2)cc1 | 83.9% (inactive) | 94.5% (inactive) | 0.305% (inactive) | 94.2 | 94.5 | -5.87% (inactive) | 2.7% (inactive) |
| c1ccc2c(c1)c1c3n2CCNC3CCC1 (stereo unspecified) | 91.1% (inactive) | 91.4% (inactive) | 4.74% (inactive) | 86.7 | 91.4 | -4.13% (inactive) | 0% (inactive) |
| CS(=O)(=O)N(CC(=O)NC1CC1)c1cccc(F)c1 | 86.5% (inactive) | 90% (inactive) | 5.87% (inactive) | 84.1 | 90 | -5.19% (inactive) | 0% (inactive) |
| COC(=O)COc1ccc(C(=O)OC)cc1 | 92.8% (inactive) | 108% (inactive) | 10.4% (inactive) | 97.4 | 108 | -1.84% (inactive) | -2.38% (inactive) |
| Brc1ccc(-c2nnc3sc(CN4CCC5(CC4)OCCO5)cn23)cc1 | 113% (inactive) | 95.9% (inactive) | 7.72% (inactive) | 88.1 | 95.9 | -2.08% (inactive) | -2.22% (inactive) |
| COc1ccc(C(=O)N2CCN(C(=O)c3ccco3)CC2)cc1OC | 87.2% (inactive) | 95.9% (inactive) | 4.87% (inactive) | 91.1 | 95.9 | -5.73% (inactive) | 0.32% (inactive) |
| O=C(Nc1ccccc1C(=O)N1CCOCC1)C1COc2ccccc2O1 (stereo unspecified) | 100% (inactive) | 103% (inactive) | 6.71% (inactive) | 96.6 | 103 | -0.53% (inactive) | 0% (inactive) |
| Cc1cccc(NCc2ccccc2O)c1 | 76.1% (inactive) | 94.6% (inactive) | 5.33% (inactive) | 89.2 | 94.6 | -0.13% (inactive) | -5.87% (inactive) |
| CCNc1oc(COc2cccc(C)c2)nc1C#N | 101% (inactive) | 90.9% (inactive) | 13.8% (inactive) | 77.1 | 90.9 | -7.53% (inactive) | -10.3% (inactive) |
| COc1oc(-c2ccccc2)nc1C(F)(F)F | 94.3% (inactive) | 109% (inactive) | 9.45% (inactive) | 99.9 | 109 | -3.82% (inactive) | -2.38% (inactive) |
| S=c1[nH]nc(COc2ccccc2)n1C1CCCCC1 | 89.5% (inactive) | 81.6% (inactive) | 22.4% (inactive) | 59.2 | 81.6 | -0.39% (inactive) | 6.35% (inactive) |

| SMILES | viability [1] | viability [2] | differential viability (reversal) ([3]; H69AR cells + 2 uM doxorubicin) | viability [3, 6] [%] | viability [3, 7] [%] | inhibition [4] | inhibition [5] |
| --- | --- | --- | --- | --- | --- | --- | --- |
| COc1ccccc1C1(CC(=O)N2CCOCC2)CCOC(C(C)C)C1 (stereo unspecified) | 72.7% (inactive) | 88.8% (inactive) | -2.17% (inactive) | 91 | 88.8 | -5.47% (inactive) | -6.03% (inactive) |
| CC(O)CN(Cc1cccc(Cl)c1)CC(C)O (stereo unspecified) | 100% (inactive) | 99.4% (inactive) | -0.905% (inactive) | 100 | 99.4 | -1.32% (inactive) | 4.13% (inactive) |
| CC1CCN(CCC(=O)Nc2ccc(Br)cc2)CC1 | 88.6% (inactive) | 89.2% (inactive) | 8.88% (inactive) | 80.4 | 89.2 | -4.47% (inactive) | 0.32% (inactive) |
| CCOC(=O)CC(C#N)c1cn(C)c2ccccc12 (stereo unspecified) | 86.6% (inactive) | 88% (inactive) | -4.15% (inactive) | 92.2 | 88 | -6.58% (inactive) | -4.6% (inactive) |
| CC(=O)C1=C(C)NC(=O)NC1c1cccc(O)c1 (stereo unspecified) | 99.8% (inactive) | 94.4% (inactive) | 8.07% (inactive) | 86.3 | 94.4 | -2.93% (inactive) | 0.16% (inactive) |
| CN(C)/C=c1\sc2c(C#N)cc(C(=O)c3ccc(Br)cc3)n2c1=O | 70% (inactive) | 76.6% (inactive) | 8.66% (inactive) | 68 | 76.6 | -4.29% (inactive) | -1.59% (inactive) |
| O=C(COc1ccccc1Cl)N1CCCC1 | 105% (inactive) | 91.9% (inactive) | -0.435% (inactive) | 92.3 | 91.9 | 2.24% (inactive) | -4.6% (inactive) |
| CCOc1ccc(C2/C(=C(/O)c3ccccc3)C(=O)C(=O)N2CCCN(C)C)cc1OC (stereo unspecified) | 111% (inactive) | 100% (inactive) | 7.23% (inactive) | 92.9 | 100 | -2.63% (inactive) | 6.19% (inactive) |
| COC(=O)c1c(N)sc(C(=O)N2CCOCC2)c1C | 95.2% (inactive) | 97.7% (inactive) | 6.62% (inactive) | 91 | 97.7 | -0.4% (inactive) | -5.87% (inactive) |
| Nc1nc(C(=O)N2CCOCC2)nn1S(=O)(=O)c1ccc(Cl)cc1 | 99.1% (inactive) | 95.2% (inactive) | -1.83% (inactive) | 97 | 95.2 | -1.3% (inactive) | -0.95% (inactive) |
| Cn1c(SCc2c(F)cccc2Cl)nnc1-c1cccs1 | 112% (inactive) | 87.9% (inactive) | 10.2% (inactive) | 77.6 | 87.9 | -1.33% (inactive) | -5.87% (inactive) |
| Cc1ccc(C)c(Cn2c(=O)n(CCC(=O)NCc3ccco3)c(=O)c3sccc32)c1 | 74.6% (inactive) | 87.7% (inactive) | -0.04% (inactive) | 87.7 | 87.7 | -2.86% (inactive) | -0.63% (inactive) |
| CCSc1nc(-c2ccc(OC)cc2)ccc1C#N | 65.8% (inactive) | 66.5% (inactive) | -19.8% (inactive) | 86.3 | 66.5 | -1.69% (inactive) | -1.27% (inactive) |
| CCCn1cc(C(CC(=O)O)C(=O)O)c2ccccc21 (stereo unspecified) | 92.8% (inactive) | 89.1% (inactive) | -3.86% (inactive) | 93 | 89.1 | -7.33% (inactive) | 5.24% (inactive) |
| CC(C)CC(OC(=O)c1cccs1)C(=O)NCc1ccco1 (stereo unspecified) | 103% (inactive) | 80.6% (inactive) | -0.4% (inactive) | 81 | 80.6 | -7.6% (inactive) | -4.13% (inactive) |
| O=C(Nc1nccs1)c1cccc(NC(=O)C2CC2)c1 | 103% (inactive) | 87.5% (inactive) | 8.43% (inactive) | 79.1 | 87.5 | -6.13% (inactive) | -0.48% (inactive) |
| CC1CC(C)CN(CCCNC(=O)c2ccc3c(c2)NC(=O)C(N2CCCCC2)S3)C1 (stereo unspecified) | 88.6% (inactive) | 87.8% (inactive) | 4.94% (inactive) | 82.8 | 87.8 | 2.4% (inactive) | -7.14% (inactive) |
| O=C1CNCc2[nH]c3ccccc3c2N1c1ccccc1 | 94.2% (inactive) | 94.8% (inactive) | -1.22% (inactive) | 96 | 94.8 | -3.95% (inactive) | 1.27% (inactive) |
| CC(=O)Nc1ccc(S(=O)(=O)N(CC(=O)O)Cc2ccccc2)cc1 | 93.7% (inactive) | 97.7% (inactive) | -6.14% (inactive) | 104 | 97.7 | -2.47% (inactive) | 7.14% (inactive) |
